Consider 20 molecules from ChEMBL document CHEMBL1154832, “Synthesis and antitumor activity of new dihydropyridine thioglycosides and their corresponding dehydrogenated forms” (Eur J Med Chem, 2010).

Series [1] deals with Mus musculus. Description: Acute toxicity in ip dosed Swiss albino mouse xenografted with human HepG2 cells assessed as mortality measured up to two weeks. In kind it is organism-based. The conditions noted are these: in vivo. Put shortly: (§1)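 Adult Swiss albino mice fasted 12 h, randomised into groups of 10. Single i.p. administration at graded doses, 1 ml/kg body weight; controls received vehicle alone. Food and water given immediately after dosing. Mortality followed for up to two weeks. LD50 taken as the dose giving 50% mortality.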

The subject of series [2] is Mus musculus. In words: Acute toxicity in ip dosed Swiss albino mouse inoculated with human HeLa cells assessed as mortality measured up to two weeks. The class given is organism-based. The following applies: in vivo. The gist of the method: as §1
A further series has as its system HepG2. In words: Antitumor activity against human HepG2 cells xenografted in Swiss albino mouse assessed as increase in life span at 10 ug/kg, ip for 10 consecutive days relative to control. In kind it is functional. The gist of the method:
(§2)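 Male Swiss albino mice (20 ± 2 g), acclimatised one week at 25–27 °C, 12 h light/dark. Ascites tumour established by i.p. inoculation of 1 × 10⁶ viable cells. Dosing began 24 h after inoculation, i.p. daily for 10 consecutive days. DMSO vehicle control group; cisplatine 2 mg/kg i.p. for 10 days as reference. Survival time recorded and % increase in life span derived; mean ± SE, n = 10 mice.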

Another series has as its system HeLa. In words: Antitumor activity against human HeLa cells xenografted in Swiss albino mouse assessed as increase in life span at 10 ug/kg, ip for 10 consecutive days relative to control. In kind it is functional. The gist of the method:
as §2

For `N#CC1=C(N)NC(S[C@@H]2O[C@H](O)[C@H](O)[C@H](O)[C@H]2O)=C(C#N)C1c1ccc2ccccc2c1` (stereo not given in full), the results for the LD50 in the series with Mus musculus [1] and with Mus musculus [2] were 0.13 mg/kg and 0.12 mg/kg, respectively. Further, the Activity in the series with HepG2 stood at 60%; in the series on HeLa, 45%.
As to `CC(=O)O[C@H]1O[C@@H](Sc2nc(N)c(C#N)c(-c3ccc4ccccc4c3)c2C#N)[C@H](OC(C)=O)[C@@H](OC(C)=O)[C@H]1OC(C)=O`, the LD50 in the series with Mus musculus [1] stood at 0.125 mg/kg; in the series on Mus musculus [2] it was 0.135 mg/kg. The values for the Activity with HepG2 and with HeLa were 50% and 39%, respectively.
Take `CC(=O)O[C@H]1O[C@@H](Sc2nc(N)c(C#N)c(-c3ccc(Br)cc3)c2C#N)[C@H](OC(C)=O)[C@@H](OC(C)=O)[C@@H]1OC(C)=O`: the LD50 in the series on Mus musculus [1] came to 0.065 mg/kg; in the series with Mus musculus [2] it was 0.075 mg/kg. Moreover, the Activity in the series on HepG2 amounted to 48%; in the series on HeLa, 46%.
As for `N#Cc1c(N)nc(S[C@@H]2O[C@H](O)[C@@H](O)[C@H](O)[C@H]2O)c(C#N)c1-c1ccc2ccccc2c1`, the LD50 in the series with Mus musculus [1] is 0.13 mg/kg; in the series on Mus musculus [2], 0.11 mg/kg. Moreover, the results for the Activity in the series with HepG2 and in the series on HeLa were 58% and 51%, respectively.
In the case of `COc1ccc(-c2c(C#N)c(N)nc(S[C@@H]3O[C@H](OC(C)=O)[C@H](OC(C)=O)[C@H](OC(C)=O)[C@H]3OC(C)=O)c2C#N)cc1`, the LD50 in the series on Mus musculus [1] is 0.065 mg/kg; with Mus musculus [2], 0.07 mg/kg. The values for the Activity in the series with HepG2 and with HeLa were 48% and 47%, respectively.
Consider `COc1ccc(C2C(C#N)=C(N)NC(S[C@@H]3O[C@H](O)[C@@H](O)[C@H](O)[C@H]3O)=C2C#N)cc1` (stereo not given in full), for which the figures for the LD50 in the series on Mus musculus [1] and in the series with Mus musculus [2] were 0.11 mg/kg and 0.095 mg/kg, respectively. Moreover, the Activity with HepG2 amounted to 69%; in the series on HeLa it was 55%.
For the molecule `CC(=O)O[C@H]1O[C@@H](SC2=C(C#N)C(c3ccccc3)C(C#N)=C(N)N2)[C@H](OC(C)=O)[C@@H](OC(C)=O)[C@@H]1OC(=O)O` (stereo not given in full), the LD50 in the series on Mus musculus [1] was found to be 0.08 mg/kg; in the series on Mus musculus [2], 0.075 mg/kg. Further, the Activity in the series on HepG2 is on record as 29%; in the series with HeLa, 30%.
On to `COc1ccc(C2C(C#N)=C(N)NC(S[C@@H]3O[C@H](O)[C@H](O)[C@H](O)[C@H]3O)=C2C#N)cc1` (stereo not given in full), for which the LD50 with Mus musculus [1] stood at 0.06 mg/kg; in the series with Mus musculus [2], 0.08 mg/kg. Further, the Activity is recorded as 63% in the series on HepG2 and 44% in the series with HeLa.
For `N#Cc1c(N)nc(S[C@@H]2O[C@H](O)[C@H](O)[C@H](O)[C@H]2O)c(C#N)c1-c1ccc2ccccc2c1`, the LD50 in the series with Mus musculus [1] came to 0.145 mg/kg; with Mus musculus [2] it was 0.125 mg/kg. Moreover, the Activity worked out at 57% in the series on HepG2 and 53% in the series with HeLa.
The corresponding values for `N#CC1=C(N)NC(S[C@@H]2O[C@H](O)[C@@H](O)[C@H](O)[C@H]2O)=C(C#N)C1c1ccc2ccccc2c1` (stereo not given in full) are 0.11 mg/kg, 0.115 mg/kg, 50% and 39%.
The corresponding values for `CC(=O)O[C@H]1O[C@@H](SC2=C(C#N)C(c3ccc(Br)cc3)C(C#N)=C(N)N2)[C@H](OC(C)=O)[C@@H](OC(C)=O)[C@@H]1OC(=O)O` (stereo not given in full) are 0.09 mg/kg, 0.09 mg/kg, 31% and 29%.
The corresponding values for `CC(=O)O[C@H]1O[C@@H](SC2=C(C#N)C(c3ccc([N+](=O)[O-])cc3)C(C#N)=C(N)N2)[C@H](OC(C)=O)[C@@H](OC(C)=O)[C@@H]1OC(=O)O` (stereo not given in full) are 0.085 mg/kg, 0.07 mg/kg, 34% and 27%.
Regarding `CC(=O)O[C@H]1O[C@@H](Sc2nc(N)c(C#N)c(-c3ccccc3)c2C#N)[C@H](OC(C)=O)[C@@H](OC(C)=O)[C@H]1OC(C)=O`, the LD50 came to 0.065 mg/kg with Mus musculus [1] and 0.06 mg/kg in the series on Mus musculus [2]. The Activity amounted to 43% in the series with HepG2 and 38% in the series with HeLa.
On the same counts, the results for `COc1ccc(-c2c(C#N)c(N)nc(S[C@@H]3O[C@H](O)[C@H](O)[C@H](O)[C@H]3O)c2C#N)cc1` are 0.115 mg/kg, 0.13 mg/kg, 56% and 47%.
In the case of `COc1ccc(C2C(C#N)=C(N)NC(S[C@@H]3O[C@H](OC(C)=O)[C@@H](OC(=O)O)[C@H](OC(C)=O)[C@H]3OC(C)=O)=C2C#N)cc1` (stereo not given in full), the LD50 was 0.15 mg/kg with Mus musculus [1] and 0.16 mg/kg in the series on Mus musculus [2]. The results for the Activity in the series with HepG2 and with HeLa were 39% and 25%, respectively.
The corresponding values for `CC(=O)O[C@H]1O[C@@H](SC2=C(C#N)C(c3ccc4ccccc4c3)C(C#N)=C(N)N2)[C@H](OC(C)=O)[C@@H](OC(C)=O)[C@H]1OC(=O)O` (stereo not given in full) are 0.065 mg/kg, 0.07 mg/kg, 38% and 31%.
On the same counts, the results for `N#Cc1c(N)nc(S[C@@H]2O[C@H](O)[C@@H](O)[C@H](O)[C@H]2O)c(C#N)c1-c1ccc(Br)cc1` are 0.105 mg/kg, 0.12 mg/kg, 60% and 50%.
Regarding `CC(=O)O[C@H]1O[C@@H](SC2=C(C#N)C(c3ccccc3)C(C#N)=C(N)N2)[C@H](OC(C)=O)[C@@H](OC(C)=O)[C@H]1OC(=O)O` (stereo not given in full), the LD50 in the series on Mus musculus [1] was 0.07 mg/kg; in the series on Mus musculus [2], 0.06 mg/kg. In addition, the results for the Activity in the series with HepG2 and with HeLa were 34% and 30%, respectively.
With `CC(=O)O[C@H]1O[C@@H](Sc2nc(N)c(C#N)c(-c3ccc4ccccc4c3)c2C#N)[C@H](OC(C)=O)[C@@H](OC(C)=O)[C@@H]1OC(C)=O`, the LD50 with Mus musculus [1] and in the series with Mus musculus [2] was 0.06 mg/kg each time. Also, the Activity amounted to 49% in the series with HepG2 and 40% in the series on HeLa.
Consider `COc1ccc(C2C(C#N)=C(N)NC(S[C@@H]3O[C@H](OC(C)=O)[C@H](OC(=O)O)[C@H](OC(C)=O)[C@H]3OC(C)=O)=C2C#N)cc1` (stereo not given in full), for which the figures for the LD50 with Mus musculus [1] and with Mus musculus [2] were 0.06 mg/kg and 0.065 mg/kg, respectively. Also, the Activity in the series with HepG2 and in the series with HeLa was 30% each time.
